We go through one compound from ChEMBL document CHEMBL4028902, “Azetidine and Piperidine Carbamates as Efficient, Covalent Inhibitors of Monoacylglycerol Lipase” (J Med Chem, 2017).

In assay [1] the test system is Mus musculus. Kind of assay: In vivo inhibition of MAGL in C57Bl6 mouse assessed as increase in 2-AG levels in brain at 1 mg/kg, sc measured after 1 to 24 hrs by LC-MS/MS method. The assay is classed as functional, organism-based. Summed up: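 C57Bl6 mice, 7 weeks old, 4 per cage, food and water ad libitum, dosed subcutaneously in DMSO/Cremophor/saline (5:5:90, v/v/v). Brains taken after isoflurane, cardiac puncture and cervical dislocation at 0.5, 1, 2, 4, 8, 12 and 24 h (3 mice per time point); vehicle group at 1 h. Frozen in liquid nitrogen, homogenized in 3 volumes PMSF/NH4OAc buffer pH 2.0, d5-2-AG internal standard, ACN extraction, LC-MS/MS (positive ESI, SRM).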

Assay [2] concerns the target T1, Monoglyceride lipase (Homo sapiens) (UniProt Q99685).
T1 sequence (whole entry): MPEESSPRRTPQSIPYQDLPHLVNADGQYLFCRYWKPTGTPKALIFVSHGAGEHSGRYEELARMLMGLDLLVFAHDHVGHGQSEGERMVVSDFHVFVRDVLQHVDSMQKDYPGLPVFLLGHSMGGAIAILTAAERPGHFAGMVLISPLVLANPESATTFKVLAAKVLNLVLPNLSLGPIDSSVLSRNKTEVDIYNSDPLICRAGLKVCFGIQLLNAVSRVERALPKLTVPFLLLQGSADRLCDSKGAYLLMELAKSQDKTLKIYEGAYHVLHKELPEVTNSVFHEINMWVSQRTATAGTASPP
Kind of assay: Inhibition of MAGL in human brain vascular pericytes. Type of assay: cell-based. In short, it runs like this: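 Human brain vascular pericytes grown in DMEM/F12 with 5% heat-inactivated FBS and pericyte growth supplement, then given alkyne-tagged probe (1000× DMSO stock) in medium for 1 h at 37 °C. Pellets lysed in PBS/0.25% SDS, proteome normalized to 1.0 mg/mL, Cu-catalyzed click with TAMRA azide, SDS-PAGE in-gel fluorescence. Two MAGL bands averaged; two biological replicates fitted to a dose–response curve.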

Calls of active or inactive are those of the source. The calls are words filed in the database; no cut-off is given here.

Take `O=C(OC(C(F)(F)F)C(F)(F)F)N1CC(c2ccn(-c3ccccc3)n2)C1`: the inhibition result in assay [1] was “inactive”. In assay [2], the inhibition result is “Active”.
